PMC3101112 (Cancer Management and Research, 2011)
Where “and” joins values, the source holds several entries; their conditions need not be identical. Equal values may be shown once. Read-outs that look alike come from different tables or passages of the source.

Key:
[1] = tested on: MV4-11 cells containing the FLT3-ITD mutation; conditions: animals; cited from earlier work
[2] = tested on: CYP3A4, CYP2D6, and CYP2C9; assay: Drug-drug interaction cocktail; assay type: in vivo, human; conditions: AML patients, cocktail before and after multiple doses of 50 mg/day
How it was run: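 The probe cocktail was midazolam 0.2 mg (CYP3A4), dextromethorphan 30 mg (CYP2D6) and tolbutamide 500 mg (CYP2C9), given after a two-hour fast. It was dosed ~7 days before the single test-compound dose and again after two or four weeks of daily 50 mg oral test compound. Probe plasma concentration–time profiles were compared before and after treatment.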

RET = RET (Homo sapiens, UniProt P07949); assay: Biochemical inhibition profile, RET; conditions: read-out: Biochemical Inhibition Profile IC50, RET
[3] = Plasma pharmacokinetics in patients with relapsed AML; assay type: in vivo, human
How it was run: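 Relapsed AML patients got 50 mg test compound orally after an ~8 h fast, without the probe cocktail. Plasma was sampled over 48 h after a single dose and over 12 h after one week of once-daily dosing. Tmax, Cmax, AUC and oral clearance came from noncompartmental analysis.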

EPHA4 = EPHA4 (Homo sapiens, UniProt P54764); assay: Biochemical inhibition profile, EPHA4; conditions: read-out: Biochemical Inhibition Profile IC50, EPHA4
[4] = tested on: human ether-à-go-go-related gene (hERG); conditions: read-out: hERG IC50; ref data on file, Eli Lilly and Company; cited from earlier work
[5] = tested on: pERK T202Y204 in HUVEC (with BSA); assay: Cell-based target inhibition assay, HUVEC, VEGF, pERK with BSA; design: species or system human; conditions: read-out: Cell-Based Target Inhibition Assays IC50, pERK T202Y204 (with BSA), activator VEGF, with BSA
RAF = assay: Biochemical inhibition profile, RAF; design: species or system Human; conditions: read-out: Biochemical Inhibition Profile IC50, RAF
AML blasts = assay: Antileukemia response assessment in patients; assay type: in vivo, human
How it was run: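 Response was judged by WHO criteria on bone marrow aspirates taken at baseline and after four weeks of daily oral dosing (two weeks after amendment). Peripheral blast counts were taken daily during the multidose visit. A sustained fall in peripheral blast counts lasting longer than four weeks also counted as a pharmacodynamic response.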

VEGF-R3 = VEGF-R3 (Homo sapiens, UniProt P35916); assay: Biochemical inhibition profile, VEGF-R3; conditions: read-out: Biochemical Inhibition Profile IC50, VEGF-R3
Sequence of VEGF-R3 (P35916 25-1363): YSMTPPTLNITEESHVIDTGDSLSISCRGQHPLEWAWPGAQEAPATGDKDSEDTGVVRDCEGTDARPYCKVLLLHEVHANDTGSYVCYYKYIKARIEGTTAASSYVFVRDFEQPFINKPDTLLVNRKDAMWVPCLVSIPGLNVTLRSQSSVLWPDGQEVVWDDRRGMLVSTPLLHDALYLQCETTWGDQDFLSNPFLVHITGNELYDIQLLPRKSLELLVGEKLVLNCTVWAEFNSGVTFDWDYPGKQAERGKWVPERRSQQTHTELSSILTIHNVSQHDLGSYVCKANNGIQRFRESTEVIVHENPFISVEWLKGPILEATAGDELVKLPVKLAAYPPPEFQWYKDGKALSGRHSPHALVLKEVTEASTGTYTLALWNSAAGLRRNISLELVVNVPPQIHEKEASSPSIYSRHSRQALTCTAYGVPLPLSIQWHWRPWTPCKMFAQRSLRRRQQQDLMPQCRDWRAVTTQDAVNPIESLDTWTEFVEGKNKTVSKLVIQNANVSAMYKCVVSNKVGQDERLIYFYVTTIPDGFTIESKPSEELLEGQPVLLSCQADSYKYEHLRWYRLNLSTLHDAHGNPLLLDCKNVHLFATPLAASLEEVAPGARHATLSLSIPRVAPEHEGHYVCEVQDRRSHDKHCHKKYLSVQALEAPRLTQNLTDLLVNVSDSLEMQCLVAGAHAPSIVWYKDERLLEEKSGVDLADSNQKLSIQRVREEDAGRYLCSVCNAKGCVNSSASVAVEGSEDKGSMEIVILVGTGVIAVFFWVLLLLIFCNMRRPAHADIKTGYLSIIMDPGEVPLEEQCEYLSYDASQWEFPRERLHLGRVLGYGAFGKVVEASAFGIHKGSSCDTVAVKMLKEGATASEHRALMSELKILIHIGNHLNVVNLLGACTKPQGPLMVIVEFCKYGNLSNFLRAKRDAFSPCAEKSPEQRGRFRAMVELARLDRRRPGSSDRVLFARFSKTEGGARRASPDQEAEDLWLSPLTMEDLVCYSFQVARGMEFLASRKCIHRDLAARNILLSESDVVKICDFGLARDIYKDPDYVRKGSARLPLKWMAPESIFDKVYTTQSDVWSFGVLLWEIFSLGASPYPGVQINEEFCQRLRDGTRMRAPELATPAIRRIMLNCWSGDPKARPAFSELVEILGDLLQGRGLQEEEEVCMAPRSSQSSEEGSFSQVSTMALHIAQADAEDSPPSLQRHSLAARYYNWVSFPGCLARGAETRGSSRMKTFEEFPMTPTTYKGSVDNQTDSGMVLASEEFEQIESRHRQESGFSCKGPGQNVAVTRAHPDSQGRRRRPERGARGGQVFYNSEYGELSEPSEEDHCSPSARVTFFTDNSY

EPHA8 = EPHA8 (Homo sapiens, UniProt P29322); assay: Biochemical inhibition profile, EPHA8; conditions: read-out: Biochemical Inhibition Profile IC50, EPHA8
Sequence of EPHA8 (P29322 28-1005): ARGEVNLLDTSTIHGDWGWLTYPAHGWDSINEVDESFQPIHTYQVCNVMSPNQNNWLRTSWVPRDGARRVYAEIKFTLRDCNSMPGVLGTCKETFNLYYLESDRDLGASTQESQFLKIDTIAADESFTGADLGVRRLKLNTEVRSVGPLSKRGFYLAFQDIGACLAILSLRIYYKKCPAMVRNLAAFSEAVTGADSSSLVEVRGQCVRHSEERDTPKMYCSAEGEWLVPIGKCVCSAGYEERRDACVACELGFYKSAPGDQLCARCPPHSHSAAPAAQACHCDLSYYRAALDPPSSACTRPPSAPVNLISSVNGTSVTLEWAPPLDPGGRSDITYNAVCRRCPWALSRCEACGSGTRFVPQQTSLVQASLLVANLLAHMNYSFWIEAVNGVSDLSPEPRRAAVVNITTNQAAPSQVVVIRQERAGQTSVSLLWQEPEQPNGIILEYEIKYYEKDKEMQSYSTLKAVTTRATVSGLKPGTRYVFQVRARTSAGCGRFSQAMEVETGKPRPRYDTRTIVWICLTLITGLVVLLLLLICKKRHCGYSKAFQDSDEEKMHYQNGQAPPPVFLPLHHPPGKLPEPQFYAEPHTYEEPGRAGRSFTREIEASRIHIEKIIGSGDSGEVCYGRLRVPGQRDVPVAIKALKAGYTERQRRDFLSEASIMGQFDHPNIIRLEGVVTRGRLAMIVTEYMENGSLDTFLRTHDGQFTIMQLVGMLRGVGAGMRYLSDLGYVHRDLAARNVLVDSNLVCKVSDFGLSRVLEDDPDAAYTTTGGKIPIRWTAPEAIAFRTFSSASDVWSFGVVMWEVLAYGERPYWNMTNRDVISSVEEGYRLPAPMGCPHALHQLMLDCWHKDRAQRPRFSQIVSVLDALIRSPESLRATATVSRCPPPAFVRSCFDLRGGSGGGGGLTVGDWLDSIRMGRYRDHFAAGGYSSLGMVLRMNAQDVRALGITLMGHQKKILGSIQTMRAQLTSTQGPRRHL

p70S6K = p70S6K (Homo sapiens, UniProt P23443); assay: Biochemical inhibition profile, p70S6K; conditions: at 20 μM
Sequence of p70S6K (P23443 whole entry): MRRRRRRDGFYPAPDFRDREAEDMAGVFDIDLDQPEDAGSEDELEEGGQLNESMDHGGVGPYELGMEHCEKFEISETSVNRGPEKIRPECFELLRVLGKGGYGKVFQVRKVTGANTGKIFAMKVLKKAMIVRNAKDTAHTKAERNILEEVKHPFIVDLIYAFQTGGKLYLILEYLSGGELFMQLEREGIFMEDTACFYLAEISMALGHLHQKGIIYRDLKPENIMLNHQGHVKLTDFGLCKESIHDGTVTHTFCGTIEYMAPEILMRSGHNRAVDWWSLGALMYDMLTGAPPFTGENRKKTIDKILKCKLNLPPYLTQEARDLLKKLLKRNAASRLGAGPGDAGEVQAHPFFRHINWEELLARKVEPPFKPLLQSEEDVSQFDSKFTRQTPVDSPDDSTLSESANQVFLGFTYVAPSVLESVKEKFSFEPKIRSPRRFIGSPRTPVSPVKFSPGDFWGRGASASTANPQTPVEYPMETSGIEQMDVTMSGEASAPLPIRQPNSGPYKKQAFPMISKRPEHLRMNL

cKIT = cKIT (Homo sapiens, UniProt P10721); assay: Biochemical inhibition profile, cKIT; conditions: read-out: Biochemical Inhibition Profile IC50, cKIT
Sequence of cKIT (P10721 26-976): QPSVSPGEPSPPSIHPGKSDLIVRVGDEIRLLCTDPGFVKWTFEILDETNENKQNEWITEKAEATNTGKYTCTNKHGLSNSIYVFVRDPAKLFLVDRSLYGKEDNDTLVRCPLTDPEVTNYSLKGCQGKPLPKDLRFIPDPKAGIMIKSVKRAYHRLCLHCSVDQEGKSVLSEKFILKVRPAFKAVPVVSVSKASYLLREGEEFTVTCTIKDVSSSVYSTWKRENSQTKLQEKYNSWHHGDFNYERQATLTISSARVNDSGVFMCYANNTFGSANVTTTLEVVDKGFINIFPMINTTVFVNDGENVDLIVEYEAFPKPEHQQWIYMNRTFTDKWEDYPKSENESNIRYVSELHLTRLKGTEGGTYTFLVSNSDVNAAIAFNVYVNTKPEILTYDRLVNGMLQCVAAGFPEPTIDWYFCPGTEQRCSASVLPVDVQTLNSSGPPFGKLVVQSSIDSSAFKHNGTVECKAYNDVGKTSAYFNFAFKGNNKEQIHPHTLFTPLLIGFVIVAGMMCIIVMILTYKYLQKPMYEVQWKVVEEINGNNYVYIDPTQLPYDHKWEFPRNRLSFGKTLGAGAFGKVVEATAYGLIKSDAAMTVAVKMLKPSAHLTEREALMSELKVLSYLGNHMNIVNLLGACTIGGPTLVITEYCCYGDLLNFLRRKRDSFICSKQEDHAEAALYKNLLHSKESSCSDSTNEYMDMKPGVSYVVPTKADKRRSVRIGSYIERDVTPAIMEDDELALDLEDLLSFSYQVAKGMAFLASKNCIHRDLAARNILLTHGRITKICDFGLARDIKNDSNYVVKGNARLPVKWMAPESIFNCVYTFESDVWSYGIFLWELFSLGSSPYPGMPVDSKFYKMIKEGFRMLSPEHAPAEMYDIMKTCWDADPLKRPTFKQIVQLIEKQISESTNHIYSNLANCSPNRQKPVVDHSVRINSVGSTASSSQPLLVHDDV

EPHB4 [6] = target: T1, EPHB4 (Homo sapiens, UniProt P54760); conditions: read-out: Cell-Based Target Inhibition Assays IC50, pEphB4 Y590/Y596; HEK293-Clone 25; stable over-expression of EphB4
T1 sequence (P54760 16-987): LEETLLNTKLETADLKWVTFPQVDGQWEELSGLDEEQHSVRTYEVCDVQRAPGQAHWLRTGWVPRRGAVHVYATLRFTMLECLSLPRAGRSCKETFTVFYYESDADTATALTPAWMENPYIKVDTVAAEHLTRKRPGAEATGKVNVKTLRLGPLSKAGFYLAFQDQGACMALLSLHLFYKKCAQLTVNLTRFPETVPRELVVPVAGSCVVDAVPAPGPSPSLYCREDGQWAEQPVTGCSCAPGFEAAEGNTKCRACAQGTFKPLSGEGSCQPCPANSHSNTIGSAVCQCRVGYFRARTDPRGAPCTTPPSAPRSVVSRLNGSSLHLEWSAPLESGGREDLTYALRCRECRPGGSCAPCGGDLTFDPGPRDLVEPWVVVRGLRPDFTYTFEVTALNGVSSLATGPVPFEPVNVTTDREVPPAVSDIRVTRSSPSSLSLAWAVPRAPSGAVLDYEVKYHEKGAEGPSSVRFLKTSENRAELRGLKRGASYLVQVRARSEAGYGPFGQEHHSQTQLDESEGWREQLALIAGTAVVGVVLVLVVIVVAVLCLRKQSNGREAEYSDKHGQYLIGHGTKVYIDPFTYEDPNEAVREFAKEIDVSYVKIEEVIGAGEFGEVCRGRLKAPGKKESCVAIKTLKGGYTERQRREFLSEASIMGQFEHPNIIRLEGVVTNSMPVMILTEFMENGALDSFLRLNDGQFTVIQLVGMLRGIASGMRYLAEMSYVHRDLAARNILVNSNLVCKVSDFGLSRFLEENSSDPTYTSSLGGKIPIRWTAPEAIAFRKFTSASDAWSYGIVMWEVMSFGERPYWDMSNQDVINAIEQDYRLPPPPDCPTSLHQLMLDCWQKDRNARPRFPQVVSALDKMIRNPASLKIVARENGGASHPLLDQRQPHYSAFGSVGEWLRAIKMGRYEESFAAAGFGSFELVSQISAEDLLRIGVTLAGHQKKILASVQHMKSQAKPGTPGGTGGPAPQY

[7] = tested on: pFLT3, pcKIT, pS6 in AML blasts; assay: Flow cytometry of phosphoproteins in AML blasts of patients; assay type: in vivo, human; conditions: after multiple dosing 50 mg/day; at least three patients (B, C, and E)
How it was run: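 Patient blood or marrow samples reached a central lab within 48 h. […] Peripheral CD34+CD11− cells were gated on a 3-laser FACSCanto II. Sampling was predose, day 1, 8, 15 and end of study. Read-out was MEFL.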

EPHB4 [8] = target: T1, EPHB4; conditions: read-out: Biochemical Inhibition Profile IC50, EPHB4
[9] = also reversible lymphoid necrosis of Peyer's patches, skin depigmentation or whitening of the hair; cited from earlier work
pERK T202Y204 in HUVEC = assay: Cell-based target inhibition assay, HUVEC, VEGF, pERK; design: species or system human; conditions: read-out: Cell-Based Target Inhibition Assays IC50, pERK T202Y204, activator VEGF
MV4-11 = assay: cells; assay type: cell-based; conditions: read-out: Cell-Based Antiproliferation Assay IC50; MV4-11; constitutively active (FLT3 ITD Mutation D835)
EPHB2 = EPHB2 (Homo sapiens, UniProt P29323); assay: Biochemical inhibition profile, EPHB2; conditions: read-out: Biochemical Inhibition Profile IC50, EPHB2
EPHB1 = EPHB1 (Homo sapiens, UniProt P54762); assay: Biochemical inhibition profile, EPHB1; conditions: read-out: Biochemical Inhibition Profile IC50, EPHB1
[10] = AML patients, single and multiple oral doses 50 mg
[11] = Visit 0, single oral dose 50 mg, Max of N 5
[12] = Visit 0, single oral dose 50 mg, Min of N 5
[13] = Visit 0, single oral dose 50 mg, individual subjects (AML patients)
[14] = Visit 1, multiple oral doses 50 mg once daily, Max of N 5
[15] = Visit 1, multiple oral doses 50 mg once daily, Min of N 5
[16] = Visit 2, after multiple oral doses 50 mg, Max of N 2
[17] = Visit 2, after multiple oral doses 50 mg, Min of N 2

## Cc1cc(-c2ccn3c(-c4ccc(CC(=O)Nc5cccc(C(F)(F)F)c5)c(F)c4)cnc3c2)ccn1 [LY2457546]
[1]
  Potency relative to sunitinib in controlling leukemia growth: 10 fold
[2]
  Drug-drug interactions with midazolam, tolbutamide, and dextromethorphan: No consistent drug–drug interactions
RET
  IC50: 4.19 nM
[3]; AML patients, 50 mg/day orally
  Elimination within 24 hours: virtually no elimination
[3]; [10]
  Accumulation in plasma: Extensive accumulation
  Terminal elimination half-life: no terminal elimination half-life could be defined
[3]; [11]
  AUC0_24, Max: 41500 ng·h/mL
  AUClast, Max: 79200 ng·h/mL
  Clast, Max: 1354.06 ng/mL
  Cmax, Max: 2406.55 ng/mL
  Tlast, Max: 48 h
  Tmax, Max: 48 h
[3]; [12]
  AUC0_24, Min: 1850 ng·h/mL
  AUClast, Min: 1850 ng·h/mL
  Clast, Min: 78.459 ng/mL
  Cmax, Min: 105.113 ng/mL
  Tlast, Min: 24 h
  Tmax, Min: 2 h
[3]; [13]
  AUC0_24: 2520 ng·h/mL and 8930 ng·h/mL and 41500 ng·h/mL and 1850 ng·h/mL and 3420 ng·h/mL
  AUClast: 6030 ng·h/mL and 16100 ng·h/mL and 79200 ng·h/mL and 1850 ng·h/mL and 3420 ng·h/mL
  Clast: 154.876 ng/mL and 302.003 ng/mL and 1354.06 ng/mL and 105.113 ng/mL and 78.459 ng/mL
  Cmax: 154.876 ng/mL and 604.581 ng/mL and 2406.55 ng/mL and 105.113 ng/mL and 394.238 ng/mL
  Tlast: 48 h and 24 h
  Tmax: 48 h and 2 h and 4 h and 24 h
[3]; Visit 1, multiple oral doses 50 mg once daily, Max of N 3
  AUC0_24, Max: 69100 ng·h/mL
[3]; [14]
  AUClast, Max: 69200 ng·h/mL
  Clast, Max: 2830.537 ng/mL
  Cmax, Max: 3812.913 ng/mL
  Tlast, Max: 48 h
  Tmax, Max: 8 h
[3]; Visit 1, multiple oral doses 50 mg once daily, Min of N 3
  AUC0_24, Min: 2320 ng·h/mL
[3]; [15]
  AUClast, Min: 3610 ng·h/mL
  Clast, Min: 28.097 ng/mL
  Cmax, Min: 123.44 ng/mL
  Tlast, Min: 8 h
  Tmax, Min: 0 h
[3]; [16]
  AUC0_24, Max: 41500 ng·h/mL
  AUClast, Max: 93400 ng·h/mL
  Clast, Max: 2190.006 ng/mL
  Cmax, Max: 2190.006 ng/mL
  Tlast, Max: 48 h
  Tmax, Max: 48 h
[3]; [17]
  AUC0_24, Min: 18500 ng·h/mL
  AUClast, Min: 38400 ng·h/mL
  Clast, Min: 708.777 ng/mL
  Cmax, Min: 1087.972 ng/mL
  Tlast, Min: 48 h
  Tmax, Min: 0 h
EPHA4
  IC50: 157 nM
[4]
  IC50: 200 nM
[5]
  IC50: 41.4 nM
RAF
  IC50: 264 nM
AML blasts; five treated patients, 50 mg/day
  Antileukemia response: No medically relevant responses
AML blasts; one of the five patients (B), through day 10
  Leukocyte and blast cell counts: significant but transient decrease
VEGF-R3
  IC50: 34.1 nM
EPHA8
  IC50: 33.5 nM
p70S6K
  p70S6K percent inhibition at 20 μM: 75.9%
cKIT
  IC50: 73.8 nM
EPHB4 [6]
  IC50: 9.1 nM
[7]
  Expression of pFLT3 and pcKIT: reduced expression
EPHB4 [8]
  IC50: 39.8 nM
[9]
  Toxicities in preclinical toxicology studies: reversible bone marrow toxicity, minimal liver inflammation, reversible physeal dysplasia
pERK T202Y204 in HUVEC
  IC50: 2.05 nM
MV4-11
  IC50: 0.339 nM
EPHB2
  IC50: 45.7 nM
EPHB1
  IC50: 21.4 nM
